According to ChEMBL document CHEMBL1123213, “Neuroleptic activity of chiral trans-hexahydro-gamma-carbolines” (J Med Chem, 1986):

How the values were obtained:
Rattus norvegicus [1] = assay: Antagonistic activity against amphetamine-induced stereotypy in rats; (5 mg/kg administered ip 1 hr after the test compound).; assay type: functional
How it was run: (§1)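 Rats housed singly in covered compartments, briefly acclimated, then dosed sc in groups of five at doses spaced 0.5 log unit (1, 3.2, 10, 32 mg/kg). d-Amphetamine sulfate 5 mg/kg ip given 1, 5 and 24 h later. Behaviour scored on a six-point scale 1 h after each challenge. ED50 by linear regression or by inspection; no fiducial limits.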

Rattus norvegicus [2] = assay: Compound was tested for the antagonistic activity against amphetamine-induced stereotypy in rats; (5 mg/kg administered ip 5 hr after the test compound).; assay type: functional; how it was run: as §1
Dopamine receptor [3] = assay: Inhibition of [3H]spiroperidol (0.5 nM) binding to dopamine receptor from rat striatal membrane.
Rattus norvegicus [4] = assay: Compound was tested for the antagonistic activity against amphetamine-induced stereotypy in rats; (5 mg/kg administered ip 24 hr after the test compound).; assay type: functional; how it was run: as §1
Mus musculus [5] = assay: Compound was tested for the anticholinergic activity against tetrabenazine-treated mice; activity expressed as the pupil size at the dose of 32 mg/kg sc; assay type: functional; settings: route subcutaneous
Rattus norvegicus [6] = assay: Compound was tested for the antagonistic activity against amphetamine-induced stereotypy in rats; (5 mg/kg administered ip 24 hr after the test compound); assay type: functional; how it was run: as §1
Rattus norvegicus [7] = assay: Compound was tested for the antagonistic activity against amphetamine-induced stereotypy in rats; (5 mg/kg administered ip 5 hr after the test compound); assay type: functional; how it was run: as §1
Dopamine receptor [8] = assay: Compound was tested for inhibition of [3H]spiroperidol (0.5 nM) binding to dopamine receptor from rat striatal membrane; Insoluble
Rattus norvegicus [9] = species: Rattus norvegicus; assay: Compound was tested for the antagonistic activity against amphetamine-induced stereotypy in rat.; assay type: functional; how it was run: as §1
Rattus norvegicus [10] = assay: Compound was tested for the antagonistic activity against amphetamine-induced stereotypy in rats; (5 mg/kg administered ip 5 after the test compound).; assay type: functional; how it was run: as §1
Mus musculus [11] = assay: Compound was tested for the anticholinergic activity against tetrabenazine-treated mice; activity expressed as the pupil size at the dose of 1 mg/kg sc; settings: route subcutaneous
Mus musculus [12] = assay: Compound was tested for the anticholinergic activity against tetrabenazine-treated mice; activity expressed as the pupil size at the dose of 100 mg/kg sc; assay type: functional; settings: route subcutaneous
How it was run: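 Groups of five mice dosed sc with test compound, then 1 h later tetrabenazine 32 mg/kg ip. After 30 min, pupil size measured with a binocular microscope; reticle readings converted to mm. Reported as mean ± SD pupil size (mm). Vehicle-pretreated tetrabenazine control groups of five run alongside.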

Mus musculus [13] = assay: Compound was tested for the anticholinergic activity against tetrabenazine-treated mice; activity expressed as the pupil size at the dose of 10 mg/kg sc; assay type: functional; settings: route subcutaneous
How it was run: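 Mice in groups of five dosed sc, then given tetrabenazine 32 mg/kg ip 1 h later. Pupils measured 30 min afterward under a binocular microscope, with reticle readings converted to mm. Reported as mean ± SD pupil size. Vehicle-pretreated tetrabenazine groups served as controls.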

[14] = Rattus norvegicus, ip, 1 h, read-out: ED50
[15] = Rattus norvegicus, ip, 24 h, read-out: ED50
[16] = Rattus norvegicus, ip, 5 h, read-out: ED50

Row | Compound | ED50 (Rattus norvegicus [1]; [14]) [mg/kg] | ED50 (Rattus norvegicus [2]) [mg/kg] | IC50 (Dopamine receptor [3]) [nM] | ED50 (Rattus norvegicus [4]) [mg/kg] | further results
1 | OC(CCN1CC[C@H]2[C@H](C1)c1cc(F)ccc1N2c1ccc(F)cc1)(c1ccccc1)c1ccccc1 | > 10 | > 10 | 220 |  | 
2 | O=C1CNC(=O)N1CCN1CCC2c3cc(F)ccc3N(c3ccc(F)cc3)C2C1 (configuration not stated) | 0.57 | 0.57 | 26 | > 32 | 
3 | O=C1CNC(=O)N1CCCN1CCC2c3cc(F)ccc3N(c3ccc(F)cc3)C2C1 (configuration not stated) | 0.11 | 0.05 | 14 | > 0.32 | 
4 | O=C(CCCN1CC[C@H]2[C@H](C1)c1cc(F)ccc1N2c1ccc(F)cc1)NC1CCCCC1 | 0.45 | 0.14 | 12 | 0.57 | Pupil size (Mus musculus [5]): 0.23 mm
5 | Fc1ccc(N2c3ccc(F)cc3[C@H]3CNCC[C@@H]32)cc1 | 0.36 |  | 6.7 |  | ED50 (Rattus norvegicus [6]; [15]): > 10 mg/kg; ED50 (Rattus norvegicus [7]; [16]): 0.45 mg/kg
6 | I.O=C(CCCN1CC[C@H]2[C@H](C1)c1cc(F)ccc1N2c1ccc(F)cc1)N(c1ccccc1)C1CCCCC1 | > 32 | 1 |  | < 32 | IC50 (Dopamine receptor [8]): Insoluble
7 | Cl.O=C(Nc1ccccc1)OCCN1CC[C@H]2[C@H](C1)c1cc(F)ccc1N2c1ccc(F)cc1 | 0.57 | 0.45 | 45 | 2.3 | 
8 | Cl.Fc1ccc(N(c2ccc(F)cc2)C2CCNCC2)cc1 |  |  | > 1000 |  | 
9 | CN1CCC2C(C1)c1cc(F)ccc1N2c1ccc(F)cc1.Cl (configuration not stated) |  |  | 7.5 |  | ED50 (Rattus norvegicus [9]): 0.3 mg/kg
10 | Cl.O=C1CNC(=O)N1CCCCCCN1CC[C@@H]2c3cc(F)ccc3N(c3ccc(F)cc3)[C@H]2C1 | 0.13 | 0.02 | 14 | 0.07 | 
11 | Cl.O=C(NCCCCCCN1CCc2c(c3cc(F)ccc3n2-c2ccc(F)cc2)C1)c1ccccc1 |  |  | 8.5 |  | ED50 (Rattus norvegicus [9]): > 10 mg/kg
12 | Cl.O=C1CNC(=O)N1CCCCCCN1CCc2c(n(-c3ccc(F)cc3)c3ccc(F)cc23)C1 | 1 | 0.75 | 5.8 | > 10 | 
13 | Cl.O=C(O)CCCN1CCC2C(C1)c1cc(F)ccc1N2c1ccc(F)cc1 (configuration not stated) |  |  | 140 |  | ED50 (Rattus norvegicus [9]): 0.36 mg/kg
14 | Cl.O=C(NCCCCCCN1CCC2C(C1)c1cc(F)ccc1N2c1ccc(F)cc1)c1ccccc1 (configuration not stated) |  |  | 13 |  | ED50 (Rattus norvegicus [9]): 0.1 mg/kg
15 | Cl.OC(CCCN1CCC(N(c2ccc(F)cc2)c2ccc(F)cc2)CC1)c1ccc(F)cc1 (configuration not stated) |  |  | 1000 |  | 
16 | CC(=O)NCCCCN1CCC2C(C1)c1cc(F)ccc1N2c1ccc(F)cc1.Cl (configuration not stated) |  |  | 13 |  | ED50 (Rattus norvegicus [9]): 0.006 mg/kg
17 | Cl.O=C(CCCN1CCC(N(c2ccc(F)cc2)c2ccc(F)cc2)CC1)c1ccc(F)cc1 | > 32 |  | 68 | > 32 | 
18 | Cl.O[C@H](CCCN1CCC2C(C1)c1cc(F)ccc1N2c1ccc(F)cc1)c1ccc(F)cc1 (some centres not stated) | 0.21 | 0.05 | 25 | 0.02 | 
19 | Cl.O=C(CCCN1CC[C@H]2[C@H](C1)c1cc(F)ccc1N2c1ccc(F)cc1)Nc1ccccc1 | 0.45 |  | 19 | 1.8 | Pupil size (Mus musculus [5]): 0.28 mm; ED50 (Rattus norvegicus [10]): 0.18 mg/kg
20 | Cl.O=C(O)CCCN1CCc2c(c3cc(F)ccc3n2-c2ccc(F)cc2)C1 |  |  | > 320 |  | 

Row | Compound | ED50 (Rattus norvegicus [1]; [14]) [mg/kg] | ED50 (Rattus norvegicus [2]) [mg/kg] | IC50 (Dopamine receptor [3]) [nM] | ED50 (Rattus norvegicus [4]) [mg/kg] | further results
21 | Cl.O=C1CNC(=O)N1CCCCN1CC[C@@H]2c3cc(F)ccc3N(c3ccc(F)cc3)[C@H]2C1 | 0.057 | 0.018 | 12 | 0.18 | 
22 | Cl.O=C1CNC(=O)N1CCCCCCN1CCC2c3cc(F)ccc3N(c3ccc(F)cc3)C2C1 (configuration not stated) | 0.18 | 0.033 | 9.4 | > 0.32 | 
23 | CC(=O)NCCCCN1CCc2c(c3cc(F)ccc3n2-c2ccc(F)cc2)C1.Cl |  |  | 54 |  | ED50 (Rattus norvegicus [9]): > 3.2 mg/kg
24 | Cl.O=C1CNC(=O)N1CCCCCN1CC[C@@H]2c3cc(F)ccc3N(c3ccc(F)cc3)[C@H]2C1 | 0.04 | 0.02 | 6 | 0.05 | 
25 | CN1CCc2c(c3cc(F)ccc3n2-c2ccc(F)cc2)C1.Cl |  |  |  |  | ED50 (Rattus norvegicus [9]): > 1 mg/kg
26 | Fc1ccc(N2c3ccc(F)cc3[C@@H]3CNCC[C@H]32)cc1 |  |  | 3200 |  | 
27 | O=C(NCCN1CC[C@H]2[C@H](C1)c1cc(F)ccc1N2c1ccc(F)cc1)C(CO)c1ccccc1 (some centres not stated) | 2.8 | 0.89 | 35 | 32 | Pupil size (Mus musculus [5]): 0.23 mm
28 | Fc1ccc(N2c3ccc(F)cc3[C@H]3CN(CCn4c5ccccc5c5ccccc54)CC[C@@H]32)cc1 | > 32 | > 32 |  |  | IC50 (Dopamine receptor [8]): Insoluble
29 | Fc1ccc(-n2c3c(c4cc(F)ccc42)CNCC3)cc1 | > 10 |  | 350 |  | 
30 | O[C@H](CCCN1CC[C@H]2[C@H](C1)c1cc(F)ccc1N2c1ccc(F)cc1)c1ccc(F)cc1 (stereo in doubt; 2a) |  |  | 25 |  | ED50 (Rattus norvegicus [1]): 0.21 mg/kg; ED50 (Rattus norvegicus [6]): 0.02 mg/kg; ED50 (Rattus norvegicus [7]): 0.05 mg/kg
31 | O[C@H](CCCN1CC[C@H]2[C@H](C1)c1cc(F)ccc1N2c1ccc(F)cc1)c1ccc(F)cc1 (stereo in doubt; 2b) |  |  | 350 |  | ED50 (Rattus norvegicus [1]): >10 mg/kg; ED50 (Rattus norvegicus [6]): >10 mg/kg; ED50 (Rattus norvegicus [7]): 5.7 mg/kg
32 | O[C@H](CCCN1CC[C@@H]2[C@@H](C1)c1cc(F)ccc1N2c1ccc(F)cc1)c1ccc(F)cc1 (stereo in doubt; 2c) |  |  | 22 |  | ED50 (Rattus norvegicus [1]): 0.05 mg/kg; ED50 (Rattus norvegicus [6]): 0.02 mg/kg; ED50 (Rattus norvegicus [7]): 0.02 mg/kg
33 | O[C@H](CCCN1CC[C@@H]2[C@@H](C1)c1cc(F)ccc1N2c1ccc(F)cc1)c1ccc(F)cc1 (stereo in doubt; 2d) |  |  | 1800 |  | ED50 (Rattus norvegicus [1]): >10 mg/kg; ED50 (Rattus norvegicus [6]): >10 mg/kg; ED50 (Rattus norvegicus [7]): 18.1 mg/kg
34 | CN1[C@@H]2CC[C@H]1C[C@@H](OC(=O)C(CO)c1ccccc1)C2.O=S(=O)(O)O (some centres not stated) [ATROPINE SULFATE] |  |  |  |  | Pupil size (Mus musculus [11]): 1.98 mm
35 | CN1CCN(C2=Nc3cc(Cl)ccc3Nc3ccccc32)CC1 [CLOZAPINE] |  |  |  |  | Pupil size (Mus musculus [12]): 1.13 mm
36 | CNCCCN1c2ccccc2CCc2ccccc21.Cl [DESIPRAMINE HYDROCHLORIDE] |  |  |  |  | Pupil size (Mus musculus [13]): 0.66 mm
37 | OC(CCCN1CCc2c(c3cc(F)ccc3n2-c2ccc(F)cc2)C1)c1ccc(F)cc1 (configuration not stated) [FLUTROLINE] | 1 |  | 12 |  | ED50 (Rattus norvegicus [6]; [15]): 2.2 mg/kg; ED50 (Rattus norvegicus [7]; [16]): 0.15 mg/kg
38 | O=C(CCCN1CCC(O)(c2ccc(Cl)cc2)CC1)c1ccc(F)cc1 [HALOPERIDOL] | 0.66 |  |  |  | ED50 (Rattus norvegicus [6]; [15]): > 10 mg/kg; ED50 (Rattus norvegicus [7]; [16]): 0.75 mg/kg
39 | OC1(c2ccc(Cl)c(C(F)(F)F)c2)CCN(CCCC(c2ccc(F)cc2)c2ccc(F)cc2)CC1 [PENFLURIDOL] | ~32 |  | 62 |  | ED50 (Rattus norvegicus [6]; [15]): 3.9 mg/kg; ED50 (Rattus norvegicus [7]; [16]): 2.4 mg/kg
